Measured values from different studies.
Lines come from different studies, so protocols differ.
Target: Homeodomain-interacting protein kinase 1 (HIPK1, Homo sapiens, UniProt Q86Z02)

O=C(NCc1ncc(C(F)(F)F)cc1Cl)c1ccc2c(c1)C1(CCS(=O)(=O)CC1)[C@@H](C1CC1)N2S(=O)(=O)c1ccc(F)cc1  remaining binding (cell-free assay; competition with immobilised ligand; 1 µM): 70%
O=C1NC(=O)c2cc(Nc3ccc(F)cc3)c(Nc3ccc(F)cc3)cc21  remaining signal (cell-free assay; 0.5 µM): 102%
Cc1ccc(C(=O)NCc2ccsc2)cc1C#Cc1cn(C(C)C)c2ncnc(N)c12  activity vs control (enzyme activity; inhibitor; 1 µM): 106%
COc1cccc(Nc2nc3cc(C(=O)O)ccc3c3cnccc23)c1  remaining activity (enzyme activity; inhibitor; radiometric; 1 µM): 11%
Cc1ccc(Nc2nccc(N(C)c3ccc4c(C)n(C)nc4c3)n2)cc1S(N)(=O)=O  inhibition (enzyme activity; inhibitor; 0.3 µM): 11%
O=C(O)c1ccc2c(c1)nc(Nc1ccc3ccccc3c1)c1ncncc12  remaining activity (enzyme activity; inhibitor; radiometric; 1 µM): 1%
COCCOc1nc(-c2ccc(Cl)nc2)nc2c1CN(C(=O)c1ncn3ccccc13)CC2  remaining binding (cell-free assay; competition with immobilised ligand; 0.1 µM): 90%
CC/C(=N\NC(=O)NCc1cccc(O)c1)c1ccc(O)c(C)c1O  inhibition (enzyme activity; inhibitor; 0.1 µM): 6.3%
O=C(N1CCS(=O)(=O)CC1)N1C[C@H](c2ccc(OC(F)(F)F)cc2)C[C@H](c2nc(C3CC3)no2)C1  remaining binding (cell-free assay; competition with immobilised ligand; 1 µM): 100%
COc1cc2ncnc(Nc3ccc(F)c(Cl)c3)c2cc1OCCCN1CCOCC1  remaining signal (cell-free assay; 0.5 µM): 97.6%
FC(F)(F)Oc1cccc(-c2cnc3ccc(-c4ccncc4)nn23)c1  activity vs control (enzyme activity; inhibitor; radiometric; 1 µM): 29%
CNC(=O)c1cc(Oc2ccc(NC(=O)Nc3ccc(Cl)c(C(F)(F)F)c3)cc2)ccn1  inhibition (enzyme activity; inhibitor; 0.3 µM): 14%
O=C(O)c1ccc2c(c1)nc(NCc1ccccc1)c1ccncc12  remaining activity (enzyme activity; inhibitor; radiometric; 1 µM): 76%
CS(=O)(=O)c1cc(C2(NC(=O)c3cncc4c3cnn4-c3ccc(F)cc3)CC2)ccn1  remaining binding (cell-free assay; competition with immobilised ligand; 1 µM): 92%
N#Cc1cccc(Nc2nc3cc(C(=O)O)ccc3c3cncnc23)c1  remaining activity (enzyme activity; inhibitor; radiometric; 1 µM): 17%
CN([C@@H]1CCc2c(CC(=O)O)c3cc(S(C)(=O)=O)ccc3n2C1)S(=O)(=O)c1ccc(F)cc1  remaining binding (cell-free assay; competition with immobilised ligand; 1 µM): 77%
COc1cc(/C=C/C(=O)CC(=O)/C=C/c2ccc(O)c(OC)c2)ccc1O  activity vs control (enzyme activity; inhibitor; 1 µM): 44%
O=C(O)c1ccc2c(c1)nc(Nc1ccccc1)c1ccncc12  remaining activity (enzyme activity; inhibitor; radiometric; 1 µM): 30%
COc1cc2ncnc(Nc3ccc(Oc4ccccc4)cc3C)c2cc1OC  inhibition (enzyme activity; inhibitor; 1 µM): 1%
O=C(O)c1ccc2c(c1)nc(Nc1ccccc1)c1ncncc12  remaining activity (enzyme activity; inhibitor; radiometric; 1 µM): 11%
Cn1nc(C(F)(F)F)cc1-c1cnc(N2CCc3cc(S(=O)(=O)Nc4c(F)cc(Cl)cc4F)cc(N4CCCC4=O)c32)nc1  remaining binding (cell-free assay; competition with immobilised ligand; 1 µM): 87%
